{
  "source": "ChEMBL document CHEMBL1240521",
  "about": "“Design and synthesis of biphenyl derivatives as mushroom tyrosinase inhibitors” (Bioorg Med Chem, 2010)",
  "data": [
    {"molecular_target": "T1, Tyrosinase (Agaricus bisporus, UniProt O42713)", "T1 sequence (O42713 whole entry)": "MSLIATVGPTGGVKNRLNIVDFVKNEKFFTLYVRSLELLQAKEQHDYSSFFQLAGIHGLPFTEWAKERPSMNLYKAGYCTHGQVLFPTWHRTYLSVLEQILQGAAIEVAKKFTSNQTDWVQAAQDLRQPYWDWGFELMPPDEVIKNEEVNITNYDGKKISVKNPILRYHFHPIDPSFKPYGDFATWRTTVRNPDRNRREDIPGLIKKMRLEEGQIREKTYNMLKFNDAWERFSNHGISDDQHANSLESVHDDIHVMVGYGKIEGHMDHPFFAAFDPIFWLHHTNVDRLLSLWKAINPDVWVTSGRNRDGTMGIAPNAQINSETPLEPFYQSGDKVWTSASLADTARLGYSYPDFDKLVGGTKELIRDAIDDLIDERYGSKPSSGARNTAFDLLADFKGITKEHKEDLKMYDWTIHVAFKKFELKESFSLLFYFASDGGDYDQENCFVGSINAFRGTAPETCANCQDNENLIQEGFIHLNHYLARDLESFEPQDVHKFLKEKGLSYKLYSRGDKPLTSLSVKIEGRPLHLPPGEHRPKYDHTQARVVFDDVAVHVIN", "test": "Inhibition of mushroom tyrosinase after 30 mins", "units": {"IC50": "µM"}, "values": [
      {"compound": "COc1cc(-c2ccc(C)c(O)c2)cc(OC)c1OC", "IC50": "> 2000"},
      {"compound": "COc1cc(-c2cc(F)cc(F)c2)cc(OC)c1OC", "IC50": "> 2000"},
      {"compound": "COc1cc(-c2ccc(F)cc2F)cc(OC)c1OC", "IC50": "> 2000"},
      {"compound": "COc1cc(-c2ccc(F)c(F)c2)cc(OC)c1OC", "IC50": "> 2000"},
      {"compound": "COc1cc(-c2cccc(O)c2)cc(OC)c1OC", "IC50": "> 2000"},
      {"compound": "COc1cc(-c2ccccc2C)cc(OC)c1OC", "IC50": "> 2000"},
      {"compound": "COc1cc(-c2ccc(C=O)c(O)c2)cc(OC)c1O", "IC50": 60},
      {"compound": "COc1cc(-c2ccc(C)c(O)c2)cc(OC)c1O", "IC50": 90},
      {"compound": "COc1cc(-c2cc(F)cc(F)c2)cc(OC)c1O", "IC50": 80},
      {"compound": "COc1cc(-c2ccc(F)cc2F)cc(OC)c1O", "IC50": 60},
      {"compound": "COc1cc(-c2ccc(F)c(F)c2)cc(OC)c1O", "IC50": 70},
      {"compound": "COc1cc(-c2cccc(OC)c2F)cc(OC)c1O", "IC50": 60},
      {"compound": "COc1cc(-c2cccc(O)c2F)cc(OC)c1O", "IC50": 80},
      {"compound": "COc1cc(-c2cccc(O)c2)cc(OC)c1O", "IC50": 90},
      {"compound": "COc1cc(-c2ccccc2C)cc(OC)c1O", "IC50": 170},
      {"compound": "COc1cc(-c2ccc(C(=O)O)cc2)cc(OC)c1O", "IC50": 50},
      {"compound": "COc1cc(-c2ccc(C=O)c(OCc3ccccc3)c2)cc(OC)c1OC", "IC50": "> 2000"},
      {"compound": "COc1cc(-c2ccc(C=O)c(O)c2)cc(OC)c1OC", "IC50": "> 2000"},
      {"compound": "COc1cc(-c2ccc(C(=O)O)c(OCc3ccccc3)c2)cc(OC)c1OC", "IC50": "> 2000"},
      {"compound": "COc1cc(-c2ccc(C(=O)O)c(O)c2)cc(OC)c1OC", "IC50": "> 2000"},
      {"compound": "CCOC(=O)c1ccc(-c2cc(OC)c(OC)c(OC)c2)cc1O", "IC50": "> 2000"},
      {"compound": "COc1cc(-c2ccc(C(=O)NCc3ccccc3)c(OCc3ccccc3)c2)cc(OC)c1OC", "IC50": "> 2000"},
      {"compound": "COc1cccc(-c2cc(OC)c(OC)c(OC)c2)c1F", "IC50": "> 2000"},
      {"compound": "COc1ccc(C(C)=O)cc1-c1cc(OC)c(OC)c(OC)c1", "IC50": "> 2000"},
      {"compound": "COc1ccc(C(C)O)cc1-c1cc(OC)c(OC)c(OC)c1", "note": "(configuration not stated)", "IC50": "> 2000"},
      {"compound": "COc1cc(-c2cccc(OCc3ccccc3)c2)cc(OC)c1OC", "IC50": 550},
      {"compound": "COc1cc(-c2ccc(C(=O)O)cc2)cc(OC)c1OC", "IC50": "> 2000"},
      {"compound": "CCCCNC(=O)c1ccc(-c2cc(OC)c(OC)c(OC)c2)cc1", "IC50": "> 2000"},
      {"compound": "COc1cc(-c2ccc(C(=O)NCc3ccccc3)cc2)cc(OC)c1OC", "IC50": "> 2000"},
      {"compound": "COc1cc(-c2ccc(O)c(OCc3ccccc3)c2)cc(OC)c1OC", "IC50": 170},
      {"compound": "COc1cc(-c2ccc(C(=O)O)c(O)c2)cc(OC)c1O", "IC50": 20},
      {"compound": "CCOC(=O)c1ccc(-c2cc(OC)c(O)c(OC)c2)cc1O", "IC50": 50},
      {"compound": "COc1cc(-c2ccc(C(=O)NCc3ccccc3)c(O)c2)cc(OC)c1O", "IC50": 30},
      {"compound": "COc1ccc(C(C)=O)cc1-c1cc(OC)c(O)c(OC)c1", "IC50": 140},
      {"compound": "COc1ccc(C(C)O)cc1-c1cc(OC)c(O)c(OC)c1", "note": "(configuration not stated)", "IC50": 190},
      {"compound": "CCCCNC(=O)c1ccc(-c2cc(OC)c(O)c(OC)c2)cc1", "IC50": 70},
      {"compound": "COc1cc(-c2ccc(C(=O)NCc3ccccc3)cc2)cc(OC)c1O", "IC50": 120},
      {"compound": "COc1cc(-c2ccc(O[C@@H]3O[C@H](CO)[C@@H](O)[C@H](O)[C@H]3O)c(O)c2)cc(OC)c1O", "note": "[FORTUNEANOSIDE E]", "IC50": 140}
    ]},
    {"molecular_target": "T1, Tyrosinase", "test": "Competitive inhibition of mushroom tyrosinase after 30 mins by Lineweaver-Burke double reciprocal plot analysis", "outline": "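Inhibition type and Ki were determined with respect to L-tyrosine as substrate, using mushroom tyrosinase with dopachrome read-out at 492 nm. Incubation was 30 min at 37 °C in 25 mM PBS, pH 6.8.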", "units": {"Ki": "µM"}, "values": [
      {"compound": "COc1cc(-c2ccc(C(=O)O)cc2)cc(OC)c1O", "Ki": 38},
      {"compound": "COc1cc(-c2ccc(C(=O)O)c(O)c2)cc(OC)c1O", "Ki": 15},
      {"compound": "COc1cc(-c2ccc(C(=O)NCc3ccccc3)c(O)c2)cc(OC)c1O", "Ki": 60},
      {"compound": "CCCCNC(=O)c1ccc(-c2cc(OC)c(O)c(OC)c2)cc1", "Ki": 31}
    ]}
  ]
}
